An excerpt weighted towards active compounds, which were near 3.4% of everything screened.
CHT allo act – CHT positive allosteric modulators, primary screen, cell-based, membrane potential dye, choline EC20. High affinity choline transporter 1 (Homo sapiens), Q9GZV3. CHT-expressing cells; stronger effect = higher value; LV-AA mutant CHT in HEK293 cells. B-score at 10 µM. 310,000 compounds, 0.49% hits. AID 488977, 2010;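 active means initial fluorescence not abnormally high and integrated response B-score, plate-corrected, over 3 SD above library mean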
Target sequence (Q9GZV3 whole entry, looked up): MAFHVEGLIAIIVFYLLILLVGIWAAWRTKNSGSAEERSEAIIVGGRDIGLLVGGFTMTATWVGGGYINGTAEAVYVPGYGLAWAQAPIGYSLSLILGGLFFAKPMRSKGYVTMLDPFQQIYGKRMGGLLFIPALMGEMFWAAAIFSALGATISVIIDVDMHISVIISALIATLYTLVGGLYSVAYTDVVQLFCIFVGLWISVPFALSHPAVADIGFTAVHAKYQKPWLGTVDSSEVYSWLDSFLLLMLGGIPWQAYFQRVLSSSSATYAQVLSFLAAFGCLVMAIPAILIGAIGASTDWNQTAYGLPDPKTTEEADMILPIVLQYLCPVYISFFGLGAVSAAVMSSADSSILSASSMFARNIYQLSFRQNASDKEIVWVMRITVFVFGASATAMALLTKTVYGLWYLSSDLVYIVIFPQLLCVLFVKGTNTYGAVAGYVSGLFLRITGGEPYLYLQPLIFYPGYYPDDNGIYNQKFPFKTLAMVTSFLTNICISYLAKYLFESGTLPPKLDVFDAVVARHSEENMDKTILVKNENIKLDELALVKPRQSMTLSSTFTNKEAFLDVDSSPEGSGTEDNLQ
ANO1 block – TMEM16A chloride channel inhibitors, primary screen, cell-based, HTS; Anoctamin-1 (Mus musculus), Q8BHY3; HEK293 TMEM16A/YFP iodide influx fluorescence, ionomycin; normalized B-score (activity score, 25-100; higher = stronger inhibition) at 10 µM; 310,000 compounds, 1.2% hits; AID 588511, 2011;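 active means ratio plate-corrected score three or more library SD toward inhibition, starting fluorescence score within five deviations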;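 further: score derived from kinetic fluorescence span divided by baseline fluorescence per well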
CHT block – inhibitors of human choline transporter CHT | High affinity choline transporter 1 (Homo sapiens), Q9GZV3 | CHT-expressing cells, membrane potential dye, choline response; stronger effect = lower value | B-score at 10 µM | 310,000 compounds, 0.86% hits;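 active means B-score over 3 SD under the library average, and starting fluorescence ratio not unusually high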;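 further: choline stimulus applied at its EC90 after an EC20 pre-addition; B-score computed on integrated fluorescence ratio after choline addition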
IMP-1 inhibitor – IMP-1 metallo-beta-lactamase inhibitors, primary screen, biochemical, epi-absorbance readout, Pseudomonas aeruginosa enzyme. metallo-beta-lactamase IMP-1 (Pseudomonas aeruginosa). purified IMP-1, nitrocefin hydrolysis, epi-absorbance fluorescence. inhibition, % at 5.6 µM. 290,000 compounds, 0.45% hits;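 active means inhibition above the mean plus 3 SD of all compounds in the same screening run, cut at about 4.5% in these data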;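 further: 0% = IMP-1 with DMSO and 100% = DMSO wells lacking enzyme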
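System: purified IMP-1; amount: IMP-1 0.2 nM before substrate addition; compound: single dose, 5.6 µM; times: 25 °C, 15 min preincubation, 25 min reaction; signal: Epi-absorbance via hydrolysed-nitrocefin quenching of white-plate fluorescence, 480/530 nm, EDTA stop; benchmarks: DMSO with and without IMP-1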
ANO1 activ – TMEM16A chloride channel activators or potentiators, primary screen, cell-based, HTS; Anoctamin-1 (Mus musculus), Q8BHY3; HEK293 TMEM16A/YFP-H148Q/I152L, iodide quench fluorescence; stronger effect = lower value; B-score at 10 µM; 340,000 compounds, 0.3% hits; AID 623877, 2012;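 active means fluorescence-ratio B-score plate-corrected deviation score at least 3 library SD below zero, with starting fluorescence score within 5 deviations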;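 further: channel opened by trigger with iodide after compound preincubation; score built on the fluorescence ratio of max minus min over baseline; more negative score means more quench and so TMEM16A activation or potentiation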
VIM-2 inh – VIM-2 metallo-beta-lactamase inhibitors, primary screen, biochemical, epi-absorbance readout, Pseudomonas aeruginosa enzyme; purified VIM-2, nitrocefin hydrolysis, epi-absorbance fluorescence; inhibition, % at 5.6 µM; 290,000 compounds, 0.89% hits;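 active means inhibition above the mean of all tested compounds plus 3 SD, cutoff set per screening run, cut at about 7.5% in these data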;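 further: red hydrolysis product quenches plate fluorescence so inhibitors raise well fluorescence; 0% = enzyme with DMSO and 100% = DMSO without enzyme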
* hit, by the source's call; i = inactive; . = not tested or not shown.

SMILES	CHT allo act	ANO1 block	CHT block	IMP-1 inhibitor	ANO1 activ	VIM-2 inh
O=C(CSc1nc2ccccc2s1)NNC(=S)Nc1ccccc1	i	i	i	-4	i	9.7*
CCC(=O)N1N=C(c2ccc(Cl)cc2)CC1c1ccco1 (stereo unspecified)	i	i	i	-3	i	9.5*
CC(OC(=O)c1cccc(S(=O)(=O)Nc2cccc(C(F)(F)F)c2)c1)C(=O)Nc1ccc2c(c1)OCCO2 (stereo unspecified)	i	100*	i	-4	i	-3
CN(/N=C/c1cc(Cl)ccc1O)C1=NS(=O)(=O)c2ccccc21	i	i	i	0	i	10*
COc1ccc(C2=NN(CC(=O)NCC(OC)OC)C(=O)CC2)cc1	i	i	i	0	i	0
CC(C)(C)OC(=O)NCCCC[C@H](NC(=O)c1nc[nH]c1C(=O)NCc1ccccc1)C(=O)OC(C)(C)C	i	i	i	-4	i	-2
CCN(C(=O)COC(=O)CCC1CCCC1)c1c(N)n(Cc2ccccc2)c(=O)[nH]c1=O	.	.	.	.	i	.
Cn1c(C(=O)NCCN2CCN(c3ccccc3F)CC2)cc2c(=O)n(C)c3ccccc3c21	i	i	i	-1	i	8.8*
Cn1c(Sc2ccccc2Cl)c(C=O)c2ccccc21	i	100*	i	-3	i	-4
Cc1cc(C)c(S(=O)(=O)N2CCOC2CNC(=O)C(=O)NCCN(C)C)c(C)c1 (stereo unspecified)	i	i	i	-2	i	1
CCOC(=O)c1oc2nc(C)c3c(c2c1N)CC(C)(C)OC3	i	i	i	1	i	0
COc1ccc(-c2nc(CSCC(=O)NCc3ccco3)c(C)o2)cc1	i	100*	i	-2	i	-4
N#CNc1nc(O)cc(=O)[nH]1	i	i	i	-3	i	-3
Cc1nc(S(=O)(=O)c2ccc(Cl)cc2)c(N(C)C)o1	i	i	i	-3	i	-2
CCOc1ccc(CCNC(=O)CCC(=O)N2CCOc3ccccc32)cc1OCC	i	i	i	0	i	-3
Cc1cn2c(N)c(C=C3C=C(Cl)C(=O)C(Cl)=C3)c(=O)nc2s1	.	.	.	-5	-6.8*	-3
CC(=O)c1csc(COc2ccc(Cl)cc2)n1	i	i	i	0	i	-3
CCOc1c(OC(C)=O)ccc(/C=C2\N=C(SCC)SC2=O)c1[N+](=O)[O-]	i	100*	-5.8*	-3	i	-1
CCc1nnc(N2CCN(c3ncnc4c3oc3ccccc34)CC2)s1	.	.	.	-1	i	12*
Oc1ccccc1CN1CCCC(N2CCc3ccccc3C2)C1 (stereo unspecified)	i	i	i	-2	i	-3
Cc1nn(C(C)C(=O)Nc2sc3c(c2C#N)CCCC3)c(C)c1[N+](=O)[O-] (stereo unspecified)	i	100*	i	-1	i	-1
CC1=NN(c2ccc(C(=O)O)cc2)C(=O)/C1=C/c1ccc(-c2ccccc2F)o1	i	100*	i	-3	i	-3
CC(=O)OCCCN1C(=O)c2cccc3cc(Br)cc(c23)C1=O	i	i	i	0	.	12*
N#C/C(=N\Nc1ccccc1)C(N)=S	i	i	i	-7	-16*	-3
Clc1cccc2c1Sc1ccccc1CC2N1CCNCC1 (stereo unspecified)	i	i	i	-4	i	-6
CC1(C2CC2)NC(=O)N(CC(=O)Nc2ccc(C(F)(F)F)cc2)C1=O (stereo unspecified)	.	.	.	.	i	.
C=CCOc1ccccc1/C=c1\sc2nc(=O)c(C)nn2c1=O	i	i	i	9.2*	i	-2
O=C(Cn1c(=O)oc2ccccc21)N1CCCC1	i	i	i	-3	i	-1
Cc1cc(NC(=O)CSc2nnc(-c3ccncc3)n2C)n(-c2ccccc2)n1	i	i	i	-1	-4.9*	-2

Assay outcomes (PubChem)
